Measurements taken from the EternaBench riboswitch data.

Test system: MS2 coat protein
Assay: apparent Kd, MS2 coat protein; higher = weaker binding; RNA-MaP array; FMN 200 µM where present
Method in brief: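 Designs were transcribed by stalled E. coli RNA polymerase on Illumina sequencing-chip clusters. They were titrated with SNAP-549-labelled MS2 coat protein from 0.7 or 1.5 nM, doubling to 3 µM, without and then with constant ligand. Buffer: 100 mM Tris-HCl pH 7.5, 80 mM KCl, 4 mM MgCl2, BSA, DTT, yeast tRNA, Tween-20. Green signal was normalised to red-channel RNA signal and control-cluster median Fmax. Apparent Kd is the median of filtered per-cluster binding-curve fits.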

[1] = designed as: OFF switch for flavin mononucleotide, no ligand
[2] = ligand present: flavin mononucleotide, designed as: OFF switch for flavin mononucleotide
[3] = designed as: ON switch for flavin mononucleotide, no ligand
[4] = ligand present: flavin mononucleotide, designed as: ON switch for flavin mononucleotide

Sequence	apparent Kd [1] [nM]	apparent Kd [2] [nM]	apparent Kd [3] [nM]	apparent Kd [4] [nM]
GGAUAGGACAGAGGAUAUACGUGCUAGAGAUACUAGCAAAAUUUGCUCACAUGAGGAUCACCCAUGUAGAAGGCUGUCCUAUCG	5.31	19.7		
AAAUAAAUGACUAAGGAUAUAUCAGAGAAAACAUGAGGAUCACCCAUGUAAUAAUAAAAAGGGUGAUAGAAGGUAGUCAACAAACA			222	44.5
UGCCAUUACAUGAGGAUCACCCAUGUUCGCUAUGCGGGCUCGCAGGAUAUCCUCGCAGAUAAAGAGGAGAAGGGUGAUCCCGAC			48	28.9
GAGAAGUCAGGAUAUGCAUGGCGGGACUUGCGUCGUGGCGUGCAGAAGGGACAUGAGGAUCACCCAUGUAAAGA	53	49		
UUUUACCAAGGAUAUACAUUUUUUUUAUUAUUUUCAUUAUAACAUGAGGAUCACCCAUGUAGAAGGUGGAUUUU	54	47.9		
UUUCAGUCAGGAUAUCGUUAAUUUAAUUGUUUGUAUUAGUUCGAGAAGGGACAUGAGGAUCACCCAUGUACUUU	24.3	25.5		
GGGUACAUCGGAGGAUAUCAUGUAAACACAUGAGGAUCACCCAUGUCGAUGGAGACAUCGGAGAUUGAGAAGGCCGAUGUACCG			111	7.62
UUUUUGUCAGGAUAUCAAAAGUACUACUUCGGUAGUACUUUUGAGAAGGGACAUGAGGAUCACCCAUGUAGUUU	61.4	285		
CGUAUGUCAGGAUAUGUGUAUGCCGGUCAGGGCGAGCGGCAGCAGAAGGGACAUGAGGAUCACCCAUGUUCGGG	59.6	116		
CAUAUCGUAACAGGAUAUAUGAGUCCUACAUGAGGAUCACCCAUGUAGGUGAUCUAACGAGAUUAGUAGAAGGGUUACGAUAUG			16.6	8.68
CAGUACUGAGGAUAUACAUGAGGAUCACCCAUGUGUUCCUUGUAGGAUAUGCGCAAAAGUAGAAGGCAGAAGGACAUGUGCCUA	7.48	6.45		
AGCUGGAGAGGAUAUACGUAGGUAAAAAAAGUCUGAUAACUACAUGAGGAUCACCCAUGUAGAAGGCUCUGGCA	16	43.8		
UAUUGUUCCUGAGGAUAUCAGUUGUUUGCAUUAUGAGAAGGCAGUACAUGAGGAUCACCCAUGUUGGGAUUUGAUAGAAUGAUA			185	195
UAAUAAAGUGUGAGGAUAUGCUGGUCCUUGGAUCAGCAGAAGGCACAUGAGGAUCACCCAUGUAAUAUAUAUAU	87.7	223		
GGAUAGGACAGAGGAUAUACGUGCUAGAGAUACUAGCAAAAUUUCCUCACAUGAGGAUCACCCAUGUAGAAGGCUGUCCUAUCG	46	954		
UGGAUGGUAUGAGGAUAUGCGCGCGAAACGUGCGCAGAAGGCAUGUCAAUAGACAUGAGGAUCACCCAUGUAUUAUCCAUCCAA			140	12.5
GUGCCGAACCUAGGAUAUCUUAUCGGGUUCCGCCGUGGCUUAGCGACAUGAGGAUCACCCAUGUAAGAGAAGGAGGUGGUGGAG	299	259		
GAAGGGUAUGAGAAGGCAUAAUUUAUAUUACCACAUGUUUACAUGAGGAUCACCCAUGUUUCCUAUGAGGAUAUCAUACCGAGA	12.4	12.7		
UAUUUAAUCAUAGGAUAUAGUGUGUAAUUUGGACUAGAAGGAUGUAACAUGAGGAUCACCCAUGUGGUAAAUGGGAUACAUUCC			125	132
UUUUACAUAGGAUAUAGUUUCUUUUACAUGAGGAUCACCCAUGUUUCUCUUCUCUCUCUUCUAGAAGGAUGUUUCU	34.8	31.4		
GGUGGCUUCACAGGAUAUCCCGAGCCAAACAUGAGGAUCACCCAUGUGCUGGUAUUAAAAUUUGCGGAGAAGGGUGGUUCACGU			154	74.1
GUACUGACAGGAUAUACAUGAGGAUCACCCAUGUCCUUGUGCUGACAAAAGUCAGCACGUAGAAGGGUCUGUAC	22.9	207		
CCAUUUCUGUAAGGAUAUAUAAACAUGACGAUACAUGAGGAUCACCCAUGUGUAGAAGGUACAAAUACAUAUAAUACAAUGCUC	13.1	11.7		
GCGAUUGCGUAGAAGGUACAAUAUAUUUCAUUGUAAGGAUAUACUUACAUGAGGAUCACCCAUGUUAAAGGAUUUAGCAAUCGC			12.4	10.3
CCUAAGAAAGGAUAUACACCGGUGGGCCGCUGAAUUCAGCAACAUGAGGAUCACCCAUGUAGAAGGUUUAUGGG	75.2	270		
UAGUAUAAGGGCAUUACACAUGAGGAUCACCCAUGUACGUUAGAGGAUAUGCAUUACAGUCGAACGUAGAAGGUUAGAGAAGGG	168	157		
UUUUAACAUGAGGAUCACCCAUGUGAGGAUAUCGAAAUUUAUAUUAAUAUUAUUUUAACGAGAAGGCACAUUUU	76.7	84.2		
GGAUCGAGUGUGAGGAUAUGCUGGUCCUUGGAUCAGCAGAAGGCACAUGAGGAUCACCCAUGUCCAAACGGUCC	266	388		

Sequence	apparent Kd [1] [nM]	apparent Kd [2] [nM]	apparent Kd [3] [nM]	apparent Kd [4] [nM]
UUAUUUAUGUAAGGAUAUCGAUUAUAUACACAUCCUACAUGAGGAUCACCCAUGUUUUAUUUUUUCGAGAAGGUACAUUGUCGG			51.7	47.4
AGGAACAUGAGGAUCACCCAUGUUAGAGACCUCAUGCGAUGUAGAAGGAUAAUCCGAGAAGAGGUAUAGGAUAUACAUGAGAAA	208	171		
GGACGGUUAGUGAGGAUAUGCUCUACCUCGGUAGAGCAGAAGGCACAUGAGGAUCACCCAUGUGAUAACUGUUC	18.6	21.8		
GUUGCACAAGUUAACAUGAGGAUCACCCAUGUCAAAAGACAUGAGGAUAUGGAUCUGAAGAAGAUCCAGAAGGCAUAAUGCUAA			796	117
CCUCUACAUGAGGAUCACCCAUGUGAGGAUAUCUCGGAACAACCACUUAAGGCACUCCAGAGAAGGCACGUGUA	14.9	20.9		
GCGUCAGAAUUAAUUGUGACAUACAGAAGGCAAUAUUAAGGUUAAGACAUGAGGAUCACCCAUGUUGAGGAUAUGUAGUGACGC	8.9	15.8		
GUGCGAGGCUAGGAUAUUGUGGGUUUUUGUCUGCGAGAAGGAGCCACAUGAGGAUCACCCAUGUGGUGUUGCUC	64.4	294		
GUGGUCAGACAUGAGGAUCACCCAUGUGGAAUAAAUAACACACAGGAUAUCUAAUAUAAAAUAUAAGAGAAGGGUGGAUUGGUG			273	182
GCAUACAUUCGAGGAUAUCGGUGAACAAAUUAACGAGAAGGCGAUAUAAUUUUUAAACUUAUUGACAUGAGGAUCACCCAUGUA			23.2	20.8
AAAAAGCGAGGAUAUACAUGAGGAUCACCCAUGUAAAAAACAUGGGAUGAAACAUCAUGUAGAAGGCGCAAAAA	22.6	26		
UUCGUGUAAGGAUAUACGACUCAUCCCAAUGGGACGAGCACGUAGAAGGUACAUGAGGAUCACCCAUGUGCUCC	27.1	155		
GGUACUCAAAGAGUACGGAGUCGAACAUGAGGAUCACCCAUGUAGGAUAUGCUAAGCUUGAAGUUGCAGAAGGACAUGUGCAGC	10.7	11.1		
GCCGUAAGUGUGAGGAUAUACCUAUGGAUACAUAGGUAGAAGGCACAUGAGGAUCACCCAUGUCCUUAAUCGGC	247	267		
CAAUUUAUAUCAGGAUAUACAAUACAAUGAUUAGUAGAAGGGAUUAAUACAUGAGGAUCACCCAUGUCAUGUGUCAUAAUAACC	24.2	19.1		
CAUCUGUGAGGAUAUGGUGAGUAGUGCCUGAGCGCUGCUCACCAGAAGGCACAUGAGGAUCACCCAUGUAUGAC	48.4	188		
GCGUAAAAGAUCCUAUUUAUCUACAUGAGGAUCACCCAUGUGCAGGAUAUGCUAUAUUUAAUAUAGCAGAAGGGCAAUAACCGC	45.6	248		
CGCUAGUCAGGAUAUACGAACAUGUCACCAGACGUGAAGGGACAUGAGGAUCACCCAUGUAGAAGGGACUAGCA	90.5	267		
UGUCGCAGCAGAGGAUAUUACAUGAGGAUCACCCAUGUAUGAACCAAUAGCUGGAAACAGCAAUGUAAGAAGGCUGCUCCGACA	11.7	128		
UUAAUAUAUCAGGAUAUGAUUAUAUGUGUUGAAUCAGAAGGGAUAACAUGAGGAUCACCCAUGUUGUGGAGUGA	69.3	206		
UUGGACGUCGUAGGAUAUGUAGGAUAUUCCUACAUGAGGAUCACCCAUGUUGACAUGGAAGAAGGACAGAAGCACGAUGUCCAU			199	5.35
GUCAGCUCGUGAGGAUAUACAACACUGCUACGGCAGUGUAUUAAGAUCACAUGAGGAUCACCCAUGUAGAAGGCACGAGCUGAU	14	242		
GUAUUAAAGAUCCAUUUAUUCAACAUGAGGAUCACCCAUGUGCAGGAUAUCGUGUGUUUUAUAUUCGAGAAGGGCAAAUUCAUU	44.6	104		
UUUUACAUAGGAUAUAGUUUGUUGUACAUGAGGAUCACCCAUGUUUUUGGUUGUGCUUUUCUAGAAGGAUGUUUCU	47.7	41.7		
UGUUGUAUUACAGGAUAUCUAUUGUUUUUAUUUAGAGAAGGGUAUUCACAUGAGGAUCACCCAUGUAUAUACGAGGAAGUUGUG			59.4	63.2
GCGUUGUACGAGAAGGCCAAUACAUGAGGAUCACCCAUGUUAAGUUGUUUUGGAGGAUAUCGAUCAUCUACAAUAAUGCAACGC	6.74	6.03		
CUGGGCGGAGGAUAUGCGGGUUGGGCUUUUGUUCGGCUGGGACAUGAGGAUCACCCAUGUAGAAGGUUGUUCGG	168	124		
CGAAGUCCGUAGAAGGGUGACAUGAGGAUCACCCAUGUGCGAGCGGAGGGAGUCAGCGGCUCGCCACAGGAUAUACGGAGCACG			61.2	51
